The record followed here is ChEMBL document CHEMBL1133453, “Further studies on nociceptin-related peptides: discovery of a new chemical template with antagonist activity on the nociceptin receptor” (J Med Chem, 2000).

The target in assay [1] is T1, Nociceptin receptor (Mus musculus, UniProt P35377). Description: Affinity to nociceptin receptors on mouse forebrain membranes by [3H]NC-NH2 displacement. The gist of the method:
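Forebrain membranes from male Swiss mice (25-30 g), homogenized in 50 mM Tris HCl, 2 mM EDTA, 100 µM PMSF, pH 7.4, then preincubated 30 min at 37 °C. Bound ligand separated by GF/C filtration. Ki obtained by nonlinear least-squares fitting.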

For assay [2], the species on record is Mus musculus. Description: Potency (Emax) against electrically evoked contraction (twitch response) in mouse vas deferens. The assay is classed as functional. The gist of the method: (§1)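 Mouse vas deferens held in Mg2+-free Krebs at 33 °C under 0.3 g resting tension. Field stimulation through platinum electrodes with supramaximal 1-ms pulses at 0.1 Hz, twitches recorded isotonically. After about 2 h equilibration, cumulative concentration-response curves built in 0.5 log steps up to 10 µM. pEC50 taken as the concentration giving half-maximal effect. Mean of at least 3 experiments.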

Assay [3] is filed under the species Mus musculus. Description: Compound was tested for agonistic activity against electrically evoked contraction (twitch response) in mouse vas deferens. Format: functional, organism-based. The gist of the method: as §1
The target of assay [4] is T1, Nociceptin receptor. Description: Binding affinity towards Orphanin FQ receptor on mouse forebrain membranes was determined using [3H]-NC-NH2 as radioligand. The arrangement: species or system Membrane. In outline:
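Forebrain membranes from male Swiss mice (25-30 g), homogenized in 50 mM Tris HCl, 2 mM EDTA, 100 µM PMSF, pH 7.4, then preincubated 30 min at 37 °C. Competition against 0.5 nM [3H]NC-NH2 using 200 µg protein per assay, run in duplicate, 120 min at 25 °C. Bound ligand separated by GF/C filtration. Ki obtained by nonlinear least-squares fitting.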

The species entered for assay [5] is Mus musculus. Description: Compound was tested for the antagonistic activity on mouse vas deferens using NC(1-13)NH2 as agonist; NA means Inactive up to 10 uM. The assay is classed as functional, organism-based. In outline:
(§2)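 Electrically stimulated mouse vas deferens (Mg2+-free Krebs, 33 °C, 0.1 Hz, 1-ms pulses). Antagonist at 10 µM added 15 min before a cumulative NC(1-13)NH2 concentration-response curve. pKB calculated with the Gaddum-Schild equation, assuming a slope of 1, from the concentration ratio. Mean of at least 3 experiments, with 95% confidence limits.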

Assay [6] is filed under the species Mus musculus. Description: Potency (Emax) against electrically evoked contraction (twitch response) in mouse vas deferens; NA means Inactive up to 10 uM. Format: functional, organism-based. The gist of the method:
as §1

The species named for assay [7] is Mus musculus. Description: Compound was tested for agonistic activity against electrically evoked contraction (twitch response) in mouse vas deferens; NA means Inactive up to 10 uM. The assay is classed as functional, organism-based. The gist of the method: as §1
For assay [8], the species on record is Mus musculus. Description: Potency (Emax) at 10 uM against electrically evoked contraction (twitch response) in mouse vas deferens; Slight effect (50% inhibition was detected at 10 uM). The assay is classed as functional, organism-based. In outline:
as §1

The species entered for assay [9] is Mus musculus. Description: Compound was tested for agonistic activity against electrically evoked contraction (twitch response) in mouse vas deferens; Slight effect (50% inhibition was detected at 10 uM). The assay is classed as functional, organism-based. The following applies: filed as partial agonist. The gist of the method:
as §1

Assay [10] is filed under the species Mus musculus. Description: Compound was tested for the antagonistic activity on mouse vas deferens using NC(1-13)NH2 as agonist. Format: functional. In outline:
as §2

The source made the active and inactive calls. The rule behind the calls is not given here. Numbered stars: 1 amine (or outer) side, 2 acyl side, 3 side chain; on linkers, the order of the positions; unused ones are H or OH. Square brackets hold non-standard residues; d marks the D form. Peptide text beside a SMILES is read from it. X5 = N[C@@H](Cc1ccc(O)cc1)CN(CC(=O)[*:2])[*:1]; X1 = CC(C)C[C@H](N)CN(CC(=O)[*:2])[*:1]; Nphe = O=C(O)CNCc1ccccc1 Some results are limits rather than exact numbers.

The Ki is a measure of affinity in units of concentration, obtained from inhibition or displacement. A low value points to a stronger hold on the target. The term Emax denotes the greatest response seen or fitted, relative to the assay's reference. Usually EC50 stands for the concentration giving half of the maximal effect. Read a high EC50 as weaker potency. The term pKB denotes −log10 of the KB, conventionally taken in molar units.

T1 sequence (P35377 whole entry): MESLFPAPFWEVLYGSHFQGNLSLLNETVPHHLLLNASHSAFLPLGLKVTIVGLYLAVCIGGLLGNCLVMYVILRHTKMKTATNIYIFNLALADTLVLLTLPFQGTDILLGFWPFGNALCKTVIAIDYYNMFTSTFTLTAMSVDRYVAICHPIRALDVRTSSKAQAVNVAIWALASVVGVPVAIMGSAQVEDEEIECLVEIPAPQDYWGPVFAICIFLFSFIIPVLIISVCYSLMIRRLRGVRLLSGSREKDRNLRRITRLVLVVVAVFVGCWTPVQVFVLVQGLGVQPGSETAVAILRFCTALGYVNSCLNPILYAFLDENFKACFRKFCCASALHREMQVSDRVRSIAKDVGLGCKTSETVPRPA

In assay [1], `C[C@H](NC(=O)CNC(=O)[C@@H](NC(=O)[C@H](Cc1ccccc1)NC(=O)CNC(=O)CNC(=O)[C@@H](N)CC1CCCCC1)[C@@H](C)O)C(=O)N[C@@H](CCCN=C(N)N)C(=O)N[C@@H](CCCCN)C(=O)N[C@@H](CO)C(=O)N[C@@H](C)C(=O)N[C@@H](CCCN=C(N)N)C(=O)N[C@@H](CCCCN)C(N)=O` had a Ki of 1 nM. For the same compound, in assay [2], the Emax was -84%. The compound also had an EC50 in [3] of 12.6 nM.

`Cc1ccc(C[C@H](N)C(=O)NCC(=O)NCC(=O)N[C@@H](Cc2ccccc2)C(=O)N[C@H](C(=O)NCC(=O)N[C@@H](C)C(=O)N[C@@H](CCCN=C(N)N)C(=O)N[C@@H](CCCCN)C(=O)N[C@@H](CO)C(=O)N[C@@H](C)C(=O)N[C@@H](CCCN=C(N)N)C(=O)N[C@@H](CCCCN)C(N)=O)[C@@H](C)O)cc1` had a Ki in [1] of 200 nM. Further, the Emax in assay [2] is -70%. The compound further showed an EC50 in [3] of 2510 nM.

The compound `C[C@H](NC(=O)CNC(=O)[C@@H](NC(=O)[C@H](Cc1ccccc1)NC(=O)CNC(=O)CNC(=O)[C@@H](N)Cc1ccccc1)[C@@H](C)O)C(=O)N[C@@H](CCCN=C(N)N)C(=O)N[C@@H](CCCCN)C(=O)N[C@@H](CO)C(=O)N[C@@H](C)C(=O)N[C@@H](CCCN=C(N)N)C(N)=O` (H-FGGFTGARKSAR-NH2) gave a Ki in [1] of 25.1 nM. Also, the Emax in assay [2] is -79%. The same compound showed an EC50 in assay [3] of 794 nM.

`CC(C)C[C@H](N)C(=O)NCC(=O)NCC(=O)N[C@@H](Cc1ccccc1)C(=O)N[C@H](C(=O)NCC(=O)N[C@@H](C)C(=O)N[C@@H](CCCN=C(N)N)C(=O)N[C@@H](CCCCN)C(=O)N[C@@H](CO)C(=O)N[C@@H](C)C(=O)N[C@@H](CCCN=C(N)N)C(=O)N[C@@H](CCCCN)C(N)=O)[C@@H](C)O` (H-LGGFTGARKSARK-NH2) had a Ki in [1] of 2.51 nM. Also, the Emax in assay [2] was -80%. Besides, a half-maximal effect in [3] (EC50) was put at 25.1 nM.

`C[C@H](NC(=O)CNC(=O)[C@@H](NC(=O)[C@H](Cc1ccccc1)NC(=O)CNC(=O)CNC(=O)[C@@H](N)Cc1ccc(O)cc1)[C@@H](C)O)C(=O)N[C@@H](CCCN=C(N)N)C(=O)N[C@@H](CCCCN)C(=O)N[C@@H](CO)C(=O)N[C@@H](C)C(=O)N[C@@H](CCCN=C(N)N)C(=O)N[C@@H](CCCCN)C(N)=O` (H-YGGFTGARKSARK-NH2) showed a Ki in assay [1] of 3.98 nM. For the same compound, in assay [2], the Emax is -89%. The compound further showed an EC50 in [3] of 25.1 nM.

In the case of `C[C@H](NC(=O)CNC(=O)[C@@H](NC(=O)[C@H](Cc1ccccc1)NC(=O)CNC(=O)CNC(=O)CNCc1ccccc1)[C@@H](C)O)C(=O)N[C@@H](CCCN=C(N)N)C(=O)N[C@@H](CCCCN)C(N)=O` (H-[Nphe]GGFTGARK-NH2), the inhibition constant Ki in assay [4] was over 10000 nM. In addition, in assay [5], the pKB entry was “inactive”. In [6], the Emax entry was “inactive”. Besides, the “Log EC50” value in assay [7] is “inactive”.

`CC(C)C[C@H](N)CNCC(=O)NCC(=O)N[C@@H](Cc1ccccc1)C(=O)N[C@H](C(=O)NCC(=O)N[C@@H](C)C(=O)N[C@@H](CCCN=C(N)N)C(=O)N[C@@H](CCCCN)C(=O)N[C@@H](CO)C(=O)N[C@@H](C)C(=O)N[C@@H](CCCN=C(N)N)C(=O)N[C@@H](CCCCN)C(N)=O)[C@@H](C)O` (H-[X1]GFTGARKSARK-NH2) gave a Ki in [1] of 15.8 nM. In addition, the Emax result in [8] was “Partially active”. Also, the “Log EC50” value in assay [9] is “Partial agonist”. Further, the pKB in [10] was found to be 5.4.

Consider `C[C@H](NC(=O)CNC(=O)[C@@H](NC(=O)[C@H](Cc1ccccc1)NC(=O)CNC(=O)CNC[C@@H](N)Cc1ccc(O)cc1)[C@@H](C)O)C(=O)N[C@@H](CCCN=C(N)N)C(=O)N[C@@H](CCCCN)C(=O)N[C@@H](CO)C(=O)N[C@@H](C)C(=O)N[C@@H](CCCN=C(N)N)C(=O)N[C@@H](CCCCN)C(N)=O` (H-[X5]GFTGARKSARK-NH2), for which, in assay [1], the affinity corresponds to a Ki of 100 nM. Besides, the Emax result in [8] was “Partially active”. Also, the “Log EC50” value in assay [9] is “Partial agonist”. In [10], this compound yielded a pKB of 5.7.
